# Experimental data as given in ChEMBL document CHEMBL3232816, “Substituted E-3-(3-indolylmethylene)1,3-dihydroindol-2-ones with antiproliferative activity. Study of the effects on HL-60 leukemia cells” (2014).
# Activity calls are given as the source filed them. No cut-off for these calls is given here.
# Experiments:
# [1] = Cytotoxicity against human prostate cancer cells after 48 hrs; assay type: functional; settings: Cancer cell lines
# Method in brief: (§1)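 NCI 60-line panel. Compounds were dissolved in DMSO and tested at five 10-fold dilutions, the highest 10^-4 M (10^-3 M where footnoted), over 48 h of incubation. The readouts were GI50, TGI and LC50 in μM, with the panel mean also given. Only compounds passing a 10^-5 M single-dose prescreen were tested; some were repeated and averaged over two experiments.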
# [2] = tested on: HL-60; assay: Induction of apoptosis in human HL60 cells assessed as increase in intracellular free Mg2+ level at 1 uM after 24 hrs by Mag-Fura2 probe-based fluorometric analysis; assay type: functional, cell-based
# Method in brief: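 They were loaded with 5 μM Mag-Fura2 for 60 min at 37 °C in the dark, washed, and held 45 min at room temperature. Emission at 510 nm was read with excitation at 335/370 nm. Rmin came from 5 mM EDTA/EGTA then 0.1% Triton X-100, Rmax from MgSO4. Free Mg2+ was calculated with Kd 2.1 mM, in triplicate.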
# [3] = Cytotoxicity against human CNS cancer cells after 48 hrs; assay type: functional; settings: Cancer cell lines; method in brief: as §1
# [4] = tested on: HL-60; assay: Induction of apoptosis in human HL60 cells assessed as increase in caspase proteolytic activity using DEVD as substrate at 1 uM after 24 hrs by fluorometric analysis; assay type: functional, cell-based
# Method in brief: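 After 24 h exposure of HL-60 cells to 1 μM compound or DMSO vehicle, DEVD-hydrolysing caspase (DEVDase) activity was measured fluorometrically in cell extracts. Means ± s.e.m. of three determinations.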
# [5] = tested on: HL-60; assay: Induction of apoptosis in human HL60 cells assessed as increase in oxidative stress at 1 uM after 24 hrs by DCFDA staining; assay type: functional, cell-based
# Method in brief: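 Intracellular peroxides in HL-60 cells treated 24 h with 1 μM compound or DMSO. Cells were loaded with 5 μM DCF-DA for 30 min at 37 °C, then DCF fluorescence was acquired by flow cytometry with logarithmic amplification. Means ± s.e.m., n=3.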
# [6] = tested on: HL-60; assay: Cell cycle arrest in human HL60 cells assessed as accumulation at S phase at 1 uM after 24 hrs by propidium iodide staining-based flow cytometric analysis (reference value: 56.9%); assay type: functional
# [7] = tested on: HL-60; assay: Induction of apoptosis in human HL60 cells assessed as increase in intracellular free Ca2+ level at 1 uM after 24 hrs by INDO-1/AM probe-based fluorometric analysis; assay type: functional, cell-based
# Method in brief: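 They were stained with 5 μM INDO-1/AM, excited at 346 nm, and emission read at 405/485 nm. Rmin came from 5 mM EDTA/EGTA plus 5 μM digitonin, Rmax from 10 mM CaCl2. Free Ca2+ was calculated with Kd […]. Means ± s.e.m., n=3.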
# [8] = tested on: HL-60; assay: Cell cycle arrest in human HL60 cells assessed as accumulation at G2-M phase at 1 uM after 24 hrs by propidium iodide staining-based flow cytometric analysis (reference value: 10.7%); assay type: functional
# [9] = Cytotoxicity against human renal cancer cells after 48 hrs; assay type: functional; settings: Cancer cell lines; method in brief: as §1
# [10] = Cytotoxicity against human ovarian cancer cells after 48 hrs; assay type: functional; settings: Cancer cell lines; method in brief: as §1
# [11] = Cytotoxicity against human colon cancer cells after 48 hrs; assay type: functional; settings: Cancer cell lines; method in brief: as §1
# [12] = Cytotoxicity against human breast cancer cells after 48 hrs; assay type: functional; settings: Cancer cell lines; method in brief: as §1
# [13] = tested on: HL-60; assay: Cytotoxicity against human HL60 cells assessed as growth inhibition at 1 uM measured up to 48 hrs; assay type: functional, cell-based
# Method in brief: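 HL-60 cells, RPMI 1640 with 10% fetal calf serum and 2 mM glutamine, 37 °C, 5% CO2. Cells received 1 μM compound diluted from a 10 mmol/L DMSO stock; controls got equal DMSO. Viable cells were counted daily to follow total cell number. Means ± s.e.m. of three determinations.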
# [14] = tested on: HL-60; assay: Cell cycle arrest in human HL60 cells assessed as accumulation at G0-G1 phase at 1 uM after 24 hrs by propidium iodide staining-based flow cytometric analysis (reference value: 32.4%); assay type: functional
# [15] = Cytotoxicity against human leukemia cells after 48 hrs; assay type: functional; settings: Leukemia cell; method in brief: as §1
# [16] = tested on: HL-60; assay: Effect on autophagy in human HL60 cells by acridine orange staining; assay type: functional, cell-based
# [17] = tested on: HL-60; assay: Effect on autophagy in human HL60 cells by LC3 protein processing assay; assay type: functional, cell-based
# [18] = tested on: HL-60; assay: Induction of apoptosis in human HL60 cells assessed as early apoptotic cells at 1 uM after 24 hrs by annexin V-FLUOS staining-based flow cytometric analysis (reference value: 4%); assay type: functional
# [19] = Cytotoxicity against human NSCLC cells after 48 hrs; assay type: functional; method in brief: as §1
# [20] = Cytotoxicity against human melanoma cells after 48 hrs; assay type: functional; settings: Melanoma cell; method in brief: as §1
# [21] = read-out: LC50 (the source's name)
structure (smiles),measurement,setting,value
COc1ccc(CCn2c(Cl)c(/C=C3/C(=O)Nc4ccccc43)c3ccccc32)cc1,GI50,[1],0.35 µM
same,TGI,[1],19.5 µM
same,CC50,[1]; [21],55 µM
same,Activity,[2],Active
same,GI50,[3],0.34 µM
same,TGI,[3],8.32 µM
same,CC50,[3]; [21],58.9 µM
same,Activity,[4],Active
same,Activity,[5],Active
same,Activity,[6],14%
same,Activity,[7],Active
same,Activity,[8],69.3%
same,GI50,[9],0.48 µM
same,LC50,[9],72.4 µM
same,TGI,[9],18.6 µM
same,GI50,[10],0.34 µM
same,LC50,[10],69.2 µM
same,TGI,[10],13.5 µM
same,GI50,[11],0.28 µM
same,TGI,[11],1.82 µM
same,CC50,[11]; [21],52.5 µM
same,GI50,[12],0.32 µM
same,TGI,[12],6.31 µM
same,growth inhibition (GI),[13],Active
same,Activity,[14],16.7%
same,GI50,[15],0.35 µM
same,TGI,[15],15.5 µM
same,Activity,[16],Active
same,Activity,[17],Active
same,Activity,[18],50%
same,GI50,[19],0.43 µM
same,LC50,[19],74.1 µM
same,TGI,[19],15.1 µM
same,GI50,[20],0.46 µM
same,LC50,[20],63.1 µM
same,TGI,[20],9.12 µM
